# procasp7 counter: counter-screen for procaspase-3 activators: activators of human procaspase-7. P55210. recombinant procaspase-7, Ac-DEVD-pNA absorbance 405 nm; D23A/D198A/D206A triple mutant, cannot self-cleave; scale: DMSO 0, 5 µM enzyme 100. activation, % at 8.5 µM. 330,000 tested, 0.093% active. AID 463210;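 active means percent activation above the screen-wide mean plus 3 SD, cut at about 25% in these data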
#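 buffer or medium = Zinc-free HEPES/NaCl buffer, pH 7.4 | material = Procaspase-7 triple mutant (PC-7 D3A) | input = 2 µM procaspase-7 mutant as dispensed | signal = Epi-absorbance of released pNA at 405 nm, two timepoints | timing = 1 h preincubation, 2 h reaction | replicates = singlicate compound testing | evaluation = % activation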
# PHOSPHO1 block: inhibitors of human PHOSPHO1 phosphatase; Q8TCT1; recombinant PHOSPHO1, absorbance phosphatase assay; inhibition, % at 13.3 µM; 290,000 tested, 1.1% active; AID 1565; in the data active means inhibition above about 60%
# Target sequence (Q8TCT1 whole entry, looked up): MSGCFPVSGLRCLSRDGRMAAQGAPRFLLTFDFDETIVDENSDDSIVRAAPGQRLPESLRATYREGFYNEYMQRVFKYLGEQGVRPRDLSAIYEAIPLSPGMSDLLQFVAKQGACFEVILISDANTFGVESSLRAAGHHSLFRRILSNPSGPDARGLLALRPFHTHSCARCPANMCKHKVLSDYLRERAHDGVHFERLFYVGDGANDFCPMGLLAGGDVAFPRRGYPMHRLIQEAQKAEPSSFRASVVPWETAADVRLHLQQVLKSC
# proCasp3 act: activates human procaspase-3. activation, % at 8.5 µM. P42574. recombinant procaspase-3 D3A, Ac-DEVD-pNA absorbance 405 nm. 330,000 tested, 0.11% active;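 active means activation above the mean of all tested compounds plus 3 SD, cut at about 21% in these data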;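 further: 0% = DMSO alone and 100% = DMSO wells spiked with extra 5 µM PC-3 D3A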
#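 Assay system: Procaspase-3 D3A mutant, all three cleavage aspartates alanine. Buffer or medium: Zinc-free HEPES saline buffer with Triton X-100. Times: 1 h compound preincubation, 2 h substrate hydrolysis at 25 °C. Measured by: 405 nm absorbance of p-nitroaniline, reads at 0 and 120 min. Read-out basis: percent activation relative to control range. Replicates: singlicate.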
# IDE cell inh: inhibits human insulin-degrading enzyme in HEK cells; P14735; FAbetaB cleavage, fluorescence polarization; inhibition, % at 5.59 µM; 320,000 tested, 0.41% active; AID 434962;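 active means percent inhibition above the average of all tested compounds plus 3 SD, set per screening campaign, cut at about 16% in these data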;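 further: IDE supplied by intact live HEK cells; FP after avidin binding of uncleaved biotin substrate so inhibition keeps polarization high; 0% = DMSO wells and 100% = 60 µM reference IDE inhibitor Ii1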
# IDE cell activ: activators of human insulin-degrading enzyme in cells; P14735; 340,000 tested, 0.073% active; HEK cells, FAbeta-B cleavage, fluorescence polarization; 0% vehicle, 100% cell-free pure enzyme wells; activation, % at 5.96 µM; AID 493087;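 active means activation above the mean of all tested compounds plus 3 SD, set per screening campaign, cut at about 17% in these data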
# UBC13 polyUb: inhibitors of human UBC13 polyubiquitin chain formation | TR-FRET | AID 485273 | P61088 | 330,000 tested, 0.47% active | inhibition, % at 20 µM; in the data active means inhibition above about 45%, passing the limit was not always enough
# Target sequence (P61088 whole entry, looked up): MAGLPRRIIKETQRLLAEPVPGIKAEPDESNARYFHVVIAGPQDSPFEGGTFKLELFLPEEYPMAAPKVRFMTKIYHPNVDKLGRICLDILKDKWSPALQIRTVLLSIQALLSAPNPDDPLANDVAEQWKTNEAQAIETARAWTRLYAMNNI
# IDE inh confirm: cellular human IDE inhibition, confirmation | shares compounds with IDE cell inh | AID 435028 | HEK cells, FAbetaB cleavage, fluorescence polarization | inhibition, % at 5.59 µM | 1,200 tested, 51% active;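 active means mean inhibition across triplicate wells above the cutoff set by the earlier primary insulin-degrading enzyme screen, cut at about 16% in these data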;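 further: 0% = DMSO wells and 100% = 60 µM reference IDE inhibitor Ii1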
# HEK293 tox: counter-screen for IDE inhibitors: cytotoxicity in HEK cells; shares compounds with IDE cell inh; HEK293 cytotoxicity, ATP luminescence; inhibition, % at 5.59 µM; 1,200 tested, 28% active; AID 449730; in the data active means inhibition above about 22%;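 further: 0% = vehicle wells and 100% = reference cytotoxic drug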
# * marks the source's active call; other numbers are inactive results; ? = inconclusive; . = no result given. Hits are enriched below; roughly 1.9% of the tested compounds scored in any of these assays.
SMILES,procasp7 counter,PHOSPHO1 block,proCasp3 act,IDE cell inh,IDE cell activ,UBC13 polyUb,IDE inh confirm,HEK293 tox
CCc1ccccc1NC(=O)CNC(=O)c1cc(C2CC2)nn1-c1ccccc1,-10,.,5,-4,1,2,.,.
CC(C)c1ccc(C(O)P(=O)(OC2CCCCC2)OC2CCCCC2)cc1 (stereo unspecified),0,28,3,7,.,-3,.,.
COc1cc(/C=N/Nc2nc3ccccc3[nH]2)cc(OC)c1O,-30,3,-10,18*,-1,-7,1,24*
CC(C)(C)c1nc(Sc2ccc([N+](=O)[O-])cn2)n[nH]1,3,42,-7,0,7,-1,.,.
O=C(Nc1ccc2oc(-c3ccncc3)nc2c1)c1ccc2c(c1)OCCO2,-4,38,-3,17*,-30,15,14,33*
CCNC(=O)CSC1=N/C(=C\c2ccc(O)c(OCC)c2)C(=O)N1c1ccc(OC(F)F)cc1,-13,23,-3,70*,-56,-42,148*,9
COc1ccc(CCNC(=O)C(=O)NCC2OCCN2C(=O)c2ccc(Cl)cc2)cc1OC (stereo unspecified),8,-16,2,4,-1,-6,.,.
Cc1ccc[n+](CC(=O)c2ccc(-c3ccccc3)cc2)c1,-2,-27,7,22*,1,2,8,16
Nc1ccccc1Sc1nc2ccccc2[nH]1,-16,56,-20,16*,-16,-14,6,3
Cc1cccc(C(=O)Nc2ccnc(-c3ccncc3)n2)c1,-7,37,6,51*,-22,-7,27*,8
Cc1ccc(C)c(CSC2=NCCN2S(=O)(=O)c2ccccc2)c1,2,34,7,-4,-3,6,.,.
COc1cc2nc(/C=C/c3ccc(N(C)C)cc3)sc2cc1SC,-29,12,-48,70*,-47,.,51*,13
CCOC(=O)C1CCCN(C2=NC(=O)/C(=C/c3ccc(O)c(OC)c3)S2)C1 (stereo unspecified),-7,29,-17,25*,-28,-24,75*,15
O=C(COC(=O)c1ccccc1O)Nc1cccnc1Cl,13,-17,3,1,5,3,.,.
COc1ccc(N=Cc2oc3ccc4ccccc4c3c2O)cc1,-9,32,-7,18*,-27,-21,29*,5
CC(C)CC(=O)Nc1ccc2c(c1)nc(CCN1CCOCC1)n2C,8,34,5,4,4,0,.,.
Cc1ccc2cc(C(c3nnnn3C3CCCC3)N(Cc3ccccc3)Cc3ccco3)c(=O)[nH]c2c1 (stereo unspecified),0,34,8,1,7,3,.,.
COc1ccc(N=C(C)C2=C(O)c3ccccc3C2=O)cc1,-11,27,7,18*,-5,0,7,16
COc1cc(/C=C(\C#N)c2nc3ccccc3[nH]2)ccc1OC(=O)c1ccco1,-17,-10,-1,114*,-107,-24,153*,12
COc1ccccc1N/N=C/c1c(CO)cnc(C)c1O,-5,4,-3,5,1,-9,.,.
O=C1CCc2cc(S(=O)(=O)Nc3ccccc3F)cc3c2N1CCC3,5,.,9,4,0,-4,.,.
COc1ccc(/C=N/NC(=O)C(=O)N2CCCCCC2)cc1O,4,-1,11,1,-4,0,.,.
COCCCNC(=O)c1ccc(S(=O)(=O)c2ccc(Cl)cc2)c(NC(C)=O)c1,-4,33,4,1,2,1,.,.
Brc1cc2[nH]cnc2c2ccccc12,-4,9,-2,22*,-39,?,11,16
COc1ccc(S(=O)(=O)N2CCCOC2CNC(=O)C(=O)NCCCN2CCOCC2)cc1 (stereo unspecified),-3,43,1,-4,-1,-8,.,.
SMILES,procasp7 counter,PHOSPHO1 block,proCasp3 act,IDE cell inh,IDE cell activ,UBC13 polyUb,IDE inh confirm,HEK293 tox
Cc1cccc(C(=O)Nc2ccnc(-c3cccnc3)n2)c1,5,38,3,44*,-26,10,31*,12
CC1(C)Cc2c(sc(NC(=O)c3ccc(S(=O)(=O)N4CCCCCC4)cc3)c2C(N)=O)C(C)(C)N1,-3,46,7,-1,4,19,.,.
CC(=O)Nc1ccc(N2C(=O)c3cccc4c(O)ccc(c34)C2=O)cc1,-4,38,3,95*,-30,-132,26*,3
CCc1nc(SCC(=O)Nc2nc3c(s2)CCCC3)c2ccccc2n1,1,28,2,31*,-30,?,8,10
CCn1nc(C)cc1C(=O)N1CCCC(N2CCN(Cc3ccc4c(c3)OCO4)CC2)C1 (stereo unspecified),7,22,6,-3,3,6,.,.
C/C(=N/NC(=O)CN1CCN(Cc2ccccc2Cl)CC1)c1ccncc1,-2,-40,-2,24*,-22,4,15,7
Cc1c(CCC(=O)NCC(=O)NCC(=O)O)c(=O)oc2cc3oc4c(c3cc12)CCCC4,12,-12,16,24*,-12,-5,12,11
COc1cc(/C=C2\SC(=S)N(NC(=O)c3ccc(O)c(OC)c3)C2=O)ccc1O,-12,29,-11,109*,-106,-97,89*,9
CN(C)C(CNc1ccc(S(C)(=O)=O)cc1[N+](=O)[O-])Cc1ccccc1 (stereo unspecified),-1,37,-10,-3,3,-10,.,.
Cc1ccccc1C(=O)Nc1ccnn1C1CCN(C(=O)c2cnsn2)CC1,-1,24,14,2,7,-10,.,.
CCNc1nc(SCC(=O)Nc2ccc(Cl)c(Cl)c2)nc(N2CCOCC2)n1,-3,27,3,1,-19,-3,.,.
CC1=CC(C)(C)Nc2ccc(OC(=O)CN3C(=O)c4ccccc4C3=O)cc21,-16,-10,-15,19*,-3,3,41*,123*
C#CCOCCOCCOCCNc1nc(N2CCN(C(=O)CCCCCCCCCCNC(=O)[C@H](CO)n3cc(CCCSC)nn3)CC2)nc(N2CCN(C(=O)CCCCCCCCCCNC(=O)[C@H](CO)n3cc(CCCSC)nn3)CC2)n1,2,.,-3,8,9,3,.,.
COc1ccc(-[n+]2c(C)cc(/C=C3\Sc4ccccc4N3C)cc2C)cc1,-30,-11,-31,72*,-65,-74,105*,111*
O=C(Nc1ccc(-c2cn3ccsc3n2)cc1)c1ccc(F)c(S(=O)(=O)N2CCOCC2)c1,3,-14,-1,21*,-10,8,6,58*
CCN(CC)c1ccc(/C=N/NC(=O)c2cccc(S(=O)(=O)N3CCOCC3)c2)c(O)c1,-2,43,18,22*,-27,19,37*,85*
CCCN(CCO)C1CCN(CCc2ccccc2)CC1,-4,.,0,9,4,-4,.,.

# High-throughput results as filed in PubChem.
